Holding throughout (format): functional
The test system of experiment [1] is Bacillus subtilis. Description: Antibacterial activity against Bacillus subtilis after 24 hrs by MTT method. Summed up: (§1)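 MIC by broth microdilution in MH medium, with MTT colorimetric read-out. Compounds come from a 50 mg/mL DMSO stock and are serially diluted in the plates. Inoculum is about 10⁵ cfu/mL, incubated at 37 °C for 24 h. The MIC is first read visually. MTT at 2 mg/mL in PBS (0.01 mol/L, pH 7.4) is then added, with a further 4–5 h at room temperature.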
(Tetrazolium assays rely on reduction of a dye to a coloured formazan, in cell work by metabolically active cells.)

For experiment [2], the system named is Pseudomonas fluorescens. Description: Antibacterial activity against Pseudomonas fluorescens after 24 hrs by MTT method. Summed up: as §1
For experiment [3], the system named is Escherichia coli. Description: Antibacterial activity against Escherichia coli after 24 hrs by MTT method. In a few lines: as §1
Experiment [4] deals with Staphylococcus aureus. Description: Antibacterial activity against Staphylococcus aureus after 24 hrs by MTT method. Summed up: as §1

Molecules are shown by their SMILES. ≈ marks a conversion by molar mass, not a printed value.

Turning to `O=c1cc(-c2ccc3c(c2)OCCO3)oc2cc(OCCN3CCOCC3)cc(O)c12`, the minimal inhibitory concentration (MIC) in experiment [1] came to 3.12 µg/mL (≈ 7.35 µM); in experiment [2], 6.25 µg/mL (≈ 14.7 µM); in experiment [3], 12.5 µg/mL (≈ 29.4 µM); in experiment [4] it was 6.25 µg/mL (≈ 14.7 µM).

With `O=c1cc(-c2ccc3c(c2)OCCO3)oc2cc(OCCBr)cc(O)c12`, the MIC in experiment [1] is 12.5 µg/mL (≈ 29.8 µM); in experiment [2] it was 12.5 µg/mL (≈ 29.8 µM); in experiment [3], 25 µg/mL (≈ 59.6 µM); in experiment [4] it was 25 µg/mL (≈ 59.6 µM).

`CCCN(CCC)CCOc1cc(O)c2c(=O)cc(-c3ccc4c(c3)OCCO4)oc2c1`: the minimum inhibitory concentration (MIC) was 12.5 µg/mL (≈ 28.4 µM) in experiment [1], 6.25 µg/mL (≈ 14.2 µM) in experiment [2], 25 µg/mL (≈ 56.9 µM) in experiment [3] and 12.5 µg/mL (≈ 28.4 µM) in experiment [4].

Regarding `CC1(C)S[C@@H]2[C@H](NC(=O)Cc3ccccc3)C(=O)N2[C@H]1C(=O)O` [PENICILLIN G], the MIC in experiment [1] was found to be 1.56 µg/mL (≈ 4.67 µM); in experiment [2], 6.25 µg/mL (≈ 18.7 µM); in experiment [3], 6.25 µg/mL (≈ 18.7 µM); in experiment [4], 1.56 µg/mL (≈ 4.67 µM).

Take `O=c1cc(-c2ccc3c(c2)OCCO3)oc2cc(OCCN3CCCCC3)cc(O)c12`: the minimum inhibitory concentration (MIC) in experiment [1] is 6.25 µg/mL (≈ 14.8 µM); in experiment [2] it was 12.5 µg/mL (≈ 29.5 µM); in experiment [3], 12.5 µg/mL (≈ 29.5 µM); in experiment [4], 12.5 µg/mL (≈ 29.5 µM).

Take `CN1CCN(CCOc2cc(O)c3c(=O)cc(-c4ccc5c(c4)OCCO5)oc3c2)CC1`: the MIC in experiment [1] is 6.25 µg/mL (≈ 14.3 µM); in experiment [2], 6.25 µg/mL (≈ 14.3 µM); in experiment [3] it was 12.5 µg/mL (≈ 28.5 µM); in experiment [4], 12.5 µg/mL (≈ 28.5 µM).

With `O=c1cc(-c2ccc3c(c2)OCCO3)oc2cc(OCCN3CCNCC3)cc(O)c12`, the minimum inhibitory concentration (MIC) is 6.25 µg/mL (≈ 14.7 µM) in experiment [1], 6.25 µg/mL (≈ 14.7 µM) in experiment [2], 12.5 µg/mL (≈ 29.4 µM) in experiment [3] and 12.5 µg/mL (≈ 29.4 µM) in experiment [4].

For `O=c1cc(-c2ccc3c(c2)OCCO3)oc2cc(O)cc(O)c12`, the minimum inhibitory concentration (MIC) in experiment [1] was determined as 12.5 µg/mL (≈ 40 µM); in experiment [2], 12.5 µg/mL (≈ 40 µM); in experiment [3], 50 µg/mL (≈ 160 µM); in experiment [4], 25 µg/mL (≈ 80.1 µM).

Turning to `O=c1cc(-c2ccc3c(c2)OCCO3)oc2cc(OCCNCCCN3CCOCC3)cc(O)c12`, the MIC is 1.56 µg/mL (≈ 3.24 µM) in experiment [1], 3.12 µg/mL (≈ 6.48 µM) in experiment [2], 6.25 µg/mL (≈ 13 µM) in experiment [3] and 3.12 µg/mL (≈ 6.48 µM) in experiment [4].

In the case of `O=c1cc(-c2ccc3c(c2)OCCO3)oc2cc(OCCN3CCCC3)cc(O)c12`, the minimal inhibitory concentration (MIC) in experiment [1] worked out at 6.25 µg/mL (≈ 15.3 µM); in experiment [2], 12.5 µg/mL (≈ 30.5 µM); in experiment [3] it was 12.5 µg/mL (≈ 30.5 µM); in experiment [4], 12.5 µg/mL (≈ 30.5 µM).

For the compound `NC[C@H]1O[C@H](O[C@H]2[C@H](O)[C@@H](O[C@H]3O[C@H](CO)[C@@H](O)[C@H](N)[C@H]3O)[C@H](N)C[C@@H]2N)[C@H](N)[C@@H](O)[C@@H]1O` [BEKANAMYCIN], the MIC was 0.39 µg/mL (≈ 0.807 µM) in experiment [1], 3.12 µg/mL (≈ 6.46 µM) in experiment [2], 3.12 µg/mL (≈ 6.46 µM) in experiment [3] and 1.56 µg/mL (≈ 3.23 µM) in experiment [4].

Turning to `CCN(CC)CCOc1cc(O)c2c(=O)cc(-c3ccc4c(c3)OCCO4)oc2c1`, the minimum inhibitory concentration (MIC) in experiment [1] turned out to be 12.5 µg/mL (≈ 30.4 µM); in experiment [2], 12.5 µg/mL (≈ 30.4 µM); in experiment [3], 25 µg/mL (≈ 60.8 µM); in experiment [4], 25 µg/mL (≈ 60.8 µM).

On to `O=c1cc(-c2ccc(O)c(O)c2)oc2cc(O)cc(O)c12` [LUTEOLIN], for which the MIC in experiment [1] was 25 µg/mL (≈ 87.3 µM); in experiment [2] it was 25 µg/mL (≈ 87.3 µM); in experiment [3], 50 µg/mL (≈ 175 µM); in experiment [4] it was 50 µg/mL (≈ 175 µM).

In the case of `O=c1cc(-c2ccc3c(c2)OCCO3)oc2cc(OCCNCc3ccccc3)cc(O)c12`, the minimum inhibitory concentration (MIC) was 3.12 µg/mL (≈ 7.02 µM) in experiment [1], 6.25 µg/mL (≈ 14 µM) in experiment [2], 12.5 µg/mL (≈ 28.1 µM) in experiment [3] and 6.25 µg/mL (≈ 14 µM) in experiment [4].

As to `O=c1cc(-c2ccc3c(c2)OCCO3)oc2cc(OCCNC3CCCCC3)cc(O)c12`, the MIC worked out at 6.25 µg/mL (≈ 14.3 µM) in experiment [1], 12.5 µg/mL (≈ 28.6 µM) in experiment [2], 25 µg/mL (≈ 57.1 µM) in experiment [3] and 12.5 µg/mL (≈ 28.6 µM) in experiment [4].

Turning to `CC(C)CNCCOc1cc(O)c2c(=O)cc(-c3ccc4c(c3)OCCO4)oc2c1`, the minimum inhibitory concentration (MIC) in experiment [1] turned out to be 12.5 µg/mL (≈ 30.4 µM); in experiment [2], 12.5 µg/mL (≈ 30.4 µM); in experiment [3] it was 25 µg/mL (≈ 60.8 µM); in experiment [4], 25 µg/mL (≈ 60.8 µM).

For the compound `O=c1cc(-c2ccc3c(c2)OCCO3)oc2cc(OCCNCc3ccc(F)cc3)cc(O)c12`, the minimum inhibitory concentration (MIC) worked out at 1.56 µg/mL (≈ 3.37 µM) in experiment [1], 6.25 µg/mL (≈ 13.5 µM) in experiment [2], 12.5 µg/mL (≈ 27 µM) in experiment [3] and 3.12 µg/mL (≈ 6.74 µM) in experiment [4].

With `O=c1cc(-c2ccc3c(c2)OCCO3)oc2cc(OCCNCCN3CCOCC3)cc(O)c12`, the minimal inhibitory concentration (MIC) was found to be 1.56 µg/mL (≈ 3.33 µM) in experiment [1], 3.12 µg/mL (≈ 6.67 µM) in experiment [2], 12.5 µg/mL (≈ 26.7 µM) in experiment [3] and 6.25 µg/mL (≈ 13.3 µM) in experiment [4].

For the compound `O=c1cc(-c2ccc3c(c2)OCCO3)oc2cc(OCCNCCO)cc(O)c12`, the MIC in experiment [1] was determined as 12.5 µg/mL (≈ 31.3 µM); in experiment [2] it was 6.25 µg/mL (≈ 15.6 µM); in experiment [3], 25 µg/mL (≈ 62.6 µM); in experiment [4], 25 µg/mL (≈ 62.6 µM).

For `CCCCNCCOc1cc(O)c2c(=O)cc(-c3ccc4c(c3)OCCO4)oc2c1`, the MIC in experiment [1] amounted to 12.5 µg/mL (≈ 30.4 µM); in experiment [2] it was 6.25 µg/mL (≈ 15.2 µM); in experiment [3] it was 25 µg/mL (≈ 60.8 µM); in experiment [4], 25 µg/mL (≈ 60.8 µM).

Turning to `O=c1cc(-c2ccc3c(c2)OCCO3)oc2cc(OCCNC3CCCC3)cc(O)c12`, the minimum inhibitory concentration (MIC) in experiment [1] is 6.25 µg/mL (≈ 14.8 µM); in experiment [2] it was 12.5 µg/mL (≈ 29.5 µM); in experiment [3] it was 25 µg/mL (≈ 59 µM); in experiment [4], 12.5 µg/mL (≈ 29.5 µM).

`CCCNCCOc1cc(O)c2c(=O)cc(-c3ccc4c(c3)OCCO4)oc2c1`: the MIC in experiment [1] turned out to be 12.5 µg/mL (≈ 31.5 µM); in experiment [2], 12.5 µg/mL (≈ 31.5 µM); in experiment [3], 25 µg/mL (≈ 62.9 µM); in experiment [4] it was 25 µg/mL (≈ 62.9 µM).

For orientation: MIC means the lowest concentration that inhibits growth of the organism. A lower MIC goes with inhibition by little substance.

Source of the values: ChEMBL document CHEMBL1153843, “Synthesis and biological evaluation of novel luteolin derivatives as antibacterial agents” (2009).
